From ChEMBL document CHEMBL1122092, “Synthesis of some potential antihypertensive phthalazinyl- and quinoxalinylguanidines” (J Med Chem, 1982)

Columns and labels:
Rattus norvegicus [1] = experiment: Percent change of heart rate in conscious DOCA Hypertensive rat at 22 hour after administration of dose of 10 mL (mg/kg po); format: functional
Outline: (§1)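 Male DOCA (metacorticoid) hypertensive rats, conscious, with an aortic catheter implanted under halothane anaesthesia at least 48 h beforehand. Fasted 18 h, then dosed orally; saline vehicle 10 mL. Blood pressure recorded via pressure transducer with minimal restraint; a tachograph triggered by the pulse gave heart rate. Percent change from pre-dose control read at 1, 2, 3, 5 and 22 h.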

Rattus norvegicus [2] = experiment: Percent change of mean arterial blood pressure in conscious DOCA Hypertensive rat at 5 hour, after administration of dose 10 mL (mg/kg po); format: functional; outline: as §1
Rattus norvegicus [3] = experiment: Percent change of mean arterial blood pressure in conscious DOCA Hypertensive rat at 1 hour, after administration of dose 10 mL (mg/kg po); format: functional; outline: as §1
Rattus norvegicus [4] = experiment: Percent change of heart rate in conscious DOCA Hypertensive rat at 2 hour after administration of dose of 10 mL (mg/kg po); format: functional; outline: as §1
Rattus norvegicus [5] = experiment: Percent change of heart rate in conscious DOCA Hypertensive rat at 5 hour after administration of dose of 10 mL (mg/kg po); format: functional; outline: as §1
Rattus norvegicus [6] = experiment: Percent change of mean arterial blood pressure in conscious DOCA Hypertensive rat at 22 hour, after administration of dose 10 mL (mg/kg po); format: functional; outline: as §1
Rattus norvegicus [7] = experiment: Percent change of mean arterial blood pressure in conscious DOCA Hypertensive rat at 3 hour, after administration of dose 10 mL (mg/kg po); format: functional; outline: as §1
Rattus norvegicus [8] = experiment: Percent change of heart rate in conscious DOCA Hypertensive rat at 3 hour after administration of dose of 10 mL (mg/kg po); format: functional; outline: as §1
Rattus norvegicus [9] = experiment: Percent change of mean arterial blood pressure in conscious DOCA Hypertensive rat at 2 hour, after administration of dose 10 mL (mg/kg po); format: functional; outline: as §1
Rattus norvegicus [10] = experiment: Percent change of heart rate in conscious DOCA Hypertensive rat at 1 hour after administration of dose of 10 mL (mg/kg po); format: functional; outline: as §1
[11] = target: Adrenergic receptor alpha; experiment: In vitro postsynaptic antagonist activity against Alpha adrenergic receptor in rat anococcygeus muscle; format: functional, tissue-based
Outline: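 Rat anococcygeus muscle; cumulative noradrenaline concentration-response curves obtained as control and again with increasing concentrations of test agent present; postsynaptic α-antagonism expressed as pA2. Mean of three experiments ± SEM.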

Rattus norvegicus [12] = experiment: In vivo threshold intravenous dose required to cause reversal of clonidine on hypogastric nerves in pithed rat; format: functional, Hypogastric nerve
Outline: (§2)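 Pithed rats given clonidine 30 μg/kg iv, which acts presynaptically (hypogastric nerve response) and postsynaptically (pressor response). Test agents were then injected iv to find the threshold dose reversing each clonidine action. Five rats per drug.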

[13] = target: Adrenergic receptor alpha; experiment: In vitro presynaptic antagonist activity against Alpha adrenergic receptor in rat vas deferens; format: functional, tissue-based
Outline: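 Rat vas deferens under 0.1 Hz stimulation; cumulative clonidine concentration-response curves run with increasing concentrations of test agent to gauge presynaptic α-antagonism; pA2 reported. Mean of three experiments ± SEM.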

Rattus norvegicus [14] = experiment: In vivo threshold intravenous dose required to cause reversal of clonidine on blood pressure in pithed rat; format: functional; outline: as §2

pA2 [11] | pA2 [13] | SMILES | Change (Rattus norvegicus [1]) [%] | Change (Rattus norvegicus [2]) [%] | Change (Rattus norvegicus [3]) [%] | Change (Rattus norvegicus [4]) [%] | Change (Rattus norvegicus [5]) [%] | Change (Rattus norvegicus [6]) [%] | Change (Rattus norvegicus [7]) [%] | Change (Rattus norvegicus [8]) [%] | Change (Rattus norvegicus [9]) [%] | Change (Rattus norvegicus [10]) [%] | Dose (Rattus norvegicus [12]) [mg/kg] | Dose (Rattus norvegicus [14]) [mg/kg]
 |  | CNc1nnc2c3ccccc3cnn12 | -10 | -5 | -12 | -25 | -25 | 4 | -12 | -25 | -13 | -23 |  | 
4.9 | 5.7 | N=C(N)Nc1nncc2ccccc12 | 3 | -20 | -22 | -14 | 1 | 4 | -24 | 7 | -20 | 2 | 3 | 1
 |  | Nc1nnc2c3ccccc3cnn12 | 7 | -23 | -14 | 7 | 2 | -3 | -20 | 6 | -19 | 8 |  | 
 |  | NNc1nncc2ccccc12 [HYDRALAZINE] | 8 | -39 | -47 | -1 | 11 | -15 | -44 | 2 | -45 | -5 |  | 
< 5.5 | 6.3 | CCCC/N=C(/N)Nc1nc2ccccc2nc1C | 2 | 5 | -3 | -2 | -4 | 20 | 0 | -5 | -5 | 3 | >1 | >1
 |  | Cc1ccc(N(CC2=NCCN2)c2cccc(O)c2)cc1 [PHENTOLAMINE] | 7 | -22 | -41 | 22 | 11 | 6 | -33 | 18 | -34 | 21 | 0.03 | 0.03
5.2 | 6.6 | CCCC/N=C(\N)Nc1nncc2ccccc12 | 11 | -9 | -10 | 19 | 18 | 8 | -12 | 21 | -10 | 14 | 1 | 1

SMILES | pA2 [11] | pA2 [13] | Change (Rattus norvegicus [1]) [%] | Change (Rattus norvegicus [2]) [%] | Change (Rattus norvegicus [3]) [%] | Change (Rattus norvegicus [4]) [%] | Change (Rattus norvegicus [5]) [%] | Change (Rattus norvegicus [6]) [%] | Change (Rattus norvegicus [7]) [%] | Change (Rattus norvegicus [8]) [%] | Change (Rattus norvegicus [9]) [%] | Change (Rattus norvegicus [10]) [%] | Dose (Rattus norvegicus [12]) [mg/kg] | Dose (Rattus norvegicus [14]) [mg/kg]
c1ccc2c(NC3=NCCN3)nncc2c1 | 4.8 | 6 |  |  |  |  |  |  |  |  |  |  | 3 | 0.3
